Experimental data published in ChEMBL document CHEMBL3124845, “Synthesis, neuronal activity and mechanisms of action of halogenated enaminones” (Eur J Med Chem, 2014).
Active and inactive are the calls of the source. No cut-off for these calls is given here.

What was measured:
Hippocampus [1] = test: Anticonvulsant activity in Sprague-Dawley rat hippocampus assessed as inhibition of population spike amplitude preincubated for 6 mins followed by compound washout measured after 10 mins by […]; assay type: functional, tissue-based
Summary of the method: (§1)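 Extracellular recording of population spikes in coronal hippocampal slices from male Sprague-Dawley rats (100–150 g), aCSF 29–31 C. Spike amplitude measured from the positive peak to the negative tip; readings taken in control, 6 min into compound and 10 min after washout. Concentration-response run up to […]; mean and standard error.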

Hippocampus [2] = test: Anticonvulsant activity in Sprague-Dawley rat hippocampus assessed as inhibition of population spike amplitude at 10 uM preincubated for 6 mins followed by compound washout measured after 10 mins by […]; assay type: functional; summary of the method: as §1
Hippocampus [3] = test: Anticonvulsant activity in Sprague-Dawley rat hippocampus assessed as inhibition of population spike amplitude at >= 100 uM preincubated for 6 mins followed by compound washout measured after 10 mins by […]; assay type: functional, tissue-based; summary of the method: as §1
Mus musculus [4] = test: Anticonvulsant activity in CF1 mouse at 100 to 300 mg/kg, ip after 30 mins; assay type: functional, organism-based
Summary of the method: (§2)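 Male CF1 mice; compound dissolved or suspended in 30% polyethylene glycol 400, given intraperitoneally at 30, 100 and 300 mg/kg. Protection scored in maximal electroshock and subcutaneous pentylenetetrazole seizure tests, with rotorod for neurotoxicity, read at 30 min and 4 h after dosing.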

[5] = Anticonvulsant activity in Sprague-Dawley rat hippocampus CA1 pyramidal neurons assessed as suppression of EPSC amplitude at 10 uM by voltage-clamp electrophysiology in presence of GABA-B receptor antagonist CGP55845; assay type: functional, Pyramidal neuron
[6] = Anticonvulsant activity in Sprague-Dawley rat hippocampus CA1 pyramidal neurons assessed as suppression of action potential firing frequency at 10 uM by voltage-clamp electrophysiology relative to control; assay type: functional, Pyramidal neuron; details: in the assay text read “current-clamp” for “voltage-clamp”
Mus musculus [7] = test: Anticonvulsant activity in CF1 mouse at <100 mg/kg, ip after 30 mins; assay type: functional, organism-based; summary of the method: as §2
[8] = Anticonvulsant activity in Sprague-Dawley rat hippocampus CA1 pyramidal neurons assessed as suppression of EPSC amplitude at 10 uM at -60mV holding potential by voltage-clamp electrophysiology relative to control; assay type: functional, Pyramidal neuron
Summary of the method: (§3)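 Coronal hippocampal slices ([…]) from halothane-anaesthetised male Sprague-Dawley rats (100–150 g), submerged in carbogenated aCSF at 29–31 C, 2–3 mL/min. Blind whole-cell patch of CA1 pyramidal cells with K-gluconate pipette solution (pH 7.3); voltage clamp near rest (60 mV). EPSCs evoked by afferent stimulation; two responses 30 s apart averaged; compound at […].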

Pyramidal neuron = test: Anticonvulsant activity in Sprague-Dawley rat hippocampus CA1 pyramidal neurons assessed as suppression of EPSC amplitude at 10 uM at -60mV holding potential measured 15 to 20 mins post compound washout by voltage-clamp electrophysiology; assay type: functional, cell-based; summary of the method: as §3
[9] = Anticonvulsant activity in Sprague-Dawley rat hippocampus CA1 pyramidal neurons assessed as suppression of EPSC amplitude at 10 uM by voltage-clamp electrophysiology in presence of GABA transaminase inhibitor vigabatrin; assay type: functional, Pyramidal neuron

| SMILES | EC50 (Hippocampus [1]) | inhibition at 10 µM (Hippocampus [2]) | inhibition (Hippocampus [3]) | also measured |
| --- | --- | --- | --- | --- |
| CCOC(=O)C1C(=O)C=C(Nc2ccc(Cl)cc2Cl)CC1C (stereo not drawn) | 10000 nM | -24.6% | inactive | – |
| CC1CC(=O)C=C(Nc2ccc(Br)cc2Br)C1 (stereo not drawn) | – | 8% | inactive | – |
| COC(=O)C1C(=O)C=C(Nc2ccc(Br)cc2Br)CC1C (stereo not drawn) | – | -25% | inactive | Activity (Mus musculus [4]): Active |
| CCOC(=O)C1C(=O)C=C(Nc2ccc(I)cc2I)CC1c1ccccc1 (stereo not drawn) | – | 4% | inactive | – |
| COC(=O)C1C(=O)C=C(Nc2ccc(Br)cc2Br)CC1c1ccccc1 (stereo not drawn) | 2100 nM | -72.2% | inactive | Activity [5]: 16.6%; Activity [6]: 39.2%; Activity (Mus musculus [7]): Active; inhibition (Hippocampus [1]): Dose-dependent effect; Activity [8]: 31.2%; Activity (Pyramidal neuron): Active; Activity [9]: 40% |
| CCOC(=O)C1CCC(Nc2ccc(Br)cc2Br)=CC1=O (stereo not drawn) | – | 35% | inactive | – |
| CCOC(=O)C1C(=O)C=C(Nc2ccc(Br)cc2Br)CC1C (stereo not drawn) | 1900 nM | -34.7% | inactive | Activity [5]: 16.6%; Activity [6]: 76.3%; Activity (Mus musculus [7]): Active; inhibition (Hippocampus [1]): Dose-dependent effect; Activity [8]: 47.5%; Activity (Pyramidal neuron): Active; Activity [9]: 3.9% |
| O=C1C=C(Nc2ccc(Br)cc2Br)CCC1 | – | -23.7% | inactive | – |
| COC(=O)C1C(=O)C=C(Nc2ccc(I)cc2I)CC1c1ccccc1 (stereo not drawn) | – | 8.5% | inactive | – |
| CC1(C)CCC(Nc2ccc(Br)cc2Br)=CC1=O | – | -18.2% | inactive | – |
